TAAR1 antag: human TAAR1 antagonism. CHO RD-HGA16 TAAR1, Fluo-8 calcium fluorescence, antagonist. inhibition, % at 3 µM. 360,000 tested, 1.5% active;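 active = inhibition above a per-plate cutoff, the mean inhibition of test compounds on that plate plus 3 SD, cut at about 49% in these data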;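 note: 0% = DMSO plus EC80 beta-PEA response and 100% = DMSO alone without agonist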
Target sequence (Q96RJ0 whole entry, looked up): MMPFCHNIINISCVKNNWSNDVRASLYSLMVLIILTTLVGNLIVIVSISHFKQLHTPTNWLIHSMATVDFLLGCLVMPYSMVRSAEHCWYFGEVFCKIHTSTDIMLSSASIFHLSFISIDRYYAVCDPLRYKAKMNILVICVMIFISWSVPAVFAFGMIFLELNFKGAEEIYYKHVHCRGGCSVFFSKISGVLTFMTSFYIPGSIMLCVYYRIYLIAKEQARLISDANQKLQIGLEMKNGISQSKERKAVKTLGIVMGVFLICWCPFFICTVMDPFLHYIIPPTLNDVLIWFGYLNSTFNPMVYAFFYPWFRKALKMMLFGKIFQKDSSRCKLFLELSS
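Test system: CHO RD-HGA16 cells bearing hTAAR1 | Reagent: β-PEA, EC80 | Compound dosing: 3 µM, single point | Schedule: Dye loading 75 min at 37 °C, then 30 min room temperature | Signal: Calcium fluorescence with Fluo-8 | Evaluation: Percent inhibition of PEA-evoked calcium signal, max/basal emission ratio | Control set: DMSO-only wells and EC80 β-PEA-stimulated wells | Repeats: Singlicate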
OX1R antag-1: antagonists of human orexin 1 receptor | CHO/OX1R cells, Fluo-8 calcium fluorescence, orexin A | inhibition, % at 5 µM | 330,000 tested, 0.43% active | AID 434989;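 active = inhibition above its plate's threshold, mean inhibition of all tested compounds on the plate plus 3 SD, cut at about 37% in these data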;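 note: 0% = orexin A challenge wells and 100% = SB-334867-A antagonist wells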
OX1R antag-2: blocks the human orexin 1 receptor | O43613 | OX1R-expressing cells, FRET antagonist read-out | inhibition, % at 6.6 µM | 330,000 tested, 1.8% active; in the data active = inhibition mostly above about 38%, no sharp cut-off; inactive = mostly below about 40%;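 note: 0% = agonist challenge alone and 100% = reference antagonist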
TAAR1 agonist: agonists of human TAAR1; 360,000 tested, 0.99% active; CHO RD-HGA16 TAAR1, Fluo-8 calcium fluorescence; vehicle wells 0%, saturating PEA agonist 100%; Q96RJ0; activation, % at 3 µM;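 active = activation above the mean activation of all test compounds in the run plus 3 SD, cut at about 38% in these data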
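System: CHO RD-HGA16 cells carrying human TAAR1 plus Gα16; Incubation: 17-24 h seeding, 75 min 37 °C dye, 30 min RT; Measured by: Fluo-8 fluorescence, 5 s baseline then 140 s kinetic read; Control set: DMSO and PEA EC100; Replication: single well for each compound.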
GPR7 antagonist: antagonists of human GPR7 (neuropeptides B/W receptor 1) | P48145 | GPR7-expressing cells, fluorescence antagonist assay | inhibition, % at 4.4 µM | 290,000 tested, 1.1% active; in the data active = inhibition above about 16%, passing the limit was not always enough;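 note: cells stimulated with the agonist NPW; 0% = agonist with vehicle and 100% = vehicle without agonist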
Target sequence (P48145 whole entry, looked up): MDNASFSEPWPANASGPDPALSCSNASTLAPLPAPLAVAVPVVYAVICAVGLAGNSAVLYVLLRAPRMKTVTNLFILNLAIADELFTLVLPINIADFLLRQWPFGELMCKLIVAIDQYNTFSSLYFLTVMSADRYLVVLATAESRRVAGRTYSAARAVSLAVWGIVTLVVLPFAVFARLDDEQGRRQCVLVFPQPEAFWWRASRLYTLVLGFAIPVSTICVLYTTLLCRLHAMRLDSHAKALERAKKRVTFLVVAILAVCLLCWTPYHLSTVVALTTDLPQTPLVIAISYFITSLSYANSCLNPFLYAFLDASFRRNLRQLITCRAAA
CHO parental Ca: signal in parental CHO cells, OX1R antagonist counter-screen; parental CHO-K1, ATP-induced calcium, Fluo-8 fluorescence; 330,000 tested, 0.63% active; inhibition, % at 5.6 µM;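 active = inhibition above that plate's mean sample inhibition plus 3 SD, cut at about 26% in these data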;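 note: 0% = ATP-challenged DMSO wells and 100% = DMSO wells without ATP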
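Assay system – parental CHO cells · Reagent – ATP stimulus · Detection – intracellular calcium via Fluo-8 no-wash fluorescent dye · Evaluation – percent inhibition of ATP-evoked calcium rise, normalized to controls · Controls – ATP wells versus no-ATP DMSO wells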
GPR7 antag conf: confirmation of human GPR7 antagonists; AID 1952; shares compounds with GPR7 antagonist; 2,400 tested, 52% active; GPR7-expressing cells, calcium fluorescence antagonist mode; inhibition, % at 4.4 µM; in the data active = inhibition above about 24%;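 note: stimulated with the GPR7 agonist NPW; 0% = agonist plus vehicle and 100% = vehicle alone without agonist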
MCHR1 antag: MCHR1 (human) antagonism in GPR7 counter-screen. shares compounds with GPR7 antagonist. MCHR1-expressing cells, fluorescence antagonist assay. AID 2148. inhibition, % at 4.4 µM. 2,400 tested, 62% active; in the data active = inhibition above about 22%;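 note: 0% = vehicle with agonist and 100% = vehicle without agonist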
Active calls of the source: *; nt = no result shown. Sampled rows, rich in hits. Any-hit rate of the full collection: about 4.5%.

SMILES | TAAR1 antag | OX1R antag-1 | OX1R antag-2 | TAAR1 agonist | GPR7 antagonist | CHO parental Ca | GPR7 antag conf | MCHR1 antag
C#CC(CO)N(CCN(Cc1ccccc1)C(C#C)CO)Cc1ccccc1 (stereo unspecified) | 15 | -29 | 15 | 2 | nt | -22 | nt | 14
COCCNC(=S)Nc1cc(OC)c(OC)cc1C#N | -27 | nt | nt | 8 | 5 | nt | nt | nt
COc1ccc(OC)c2[nH]c(=O)c(CCNC(=O)c3cc4ccccc4o3)cc12 | 25 | -51 | 13 | 3 | -4 | -22 | nt | nt
Cc1cc(=O)oc2cc(OCc3nnc(-c4ccccc4Br)o3)ccc12 | 22 | -2 | 46 | 43* | 31* | 1 | 17 | 25*
CN(CC(=O)NCc1ccc(F)cc1)CC(=O)Nc1ccc(Cl)c(C(F)(F)F)c1 | 15 | 57* | 34 | 37 | 28* | 67* | 27* | 61*
Cc1cc(C)n(C(N)=NC(=O)c2ccccc2)n1 | -19 | nt | nt | 2 | nt | nt | nt | nt
CCc1ccc(NC(=O)CCCN2C(=O)C3CC=CCC3C2=O)cc1 (stereo unspecified) | -37 | -14 | 7 | 0 | 4 | -9 | nt | nt
CCn1c(NC(=O)c2ccc(C)cc2)c2ccccc2nc1=O | 13 | -31 | 4 | 1 | 32* | -11 | -6 | -10
C#CCOCCOCCOCCNc1nc(N2CCN(C(=O)[C@H](Cc3cc4ccccc4[nH]3)n3cc([C@@H](N)CC(C)C)nn3)CC2)nc(N2CCN(C(=O)[C@H](Cc3cc4ccccc4[nH]3)n3cc([C@@H](N)CC(C)C)nn3)CC2)n1 | nt | -5 | 14 | nt | 79* | -10 | 54* | 33*
CC1=C(C#N)C(NC(=O)c2ccccc2Cl)(C(F)(F)F)C(=O)N1 (stereo unspecified) | 3 | -14 | 21 | 0 | -4 | 4 | nt | nt
CC(C)(C)c1ccc(OCCNC(=S)Nc2ccccc2)cc1 | 16 | -2 | 28 | 6 | -12 | -13 | nt | nt
Cc1ccc(Oc2ccccc2NC(=O)CN2C(=O)NC3(CCCC3)C2=O)cc1 | -15 | -12 | 11 | -1 | 29* | -9 | -11 | 1
Oc1ccccc1-c1nnc(COc2ccccc2)o1 | 9 | 0 | 3 | 1 | 5 | -12 | nt | nt
Nc1nc2c(ncn2[C@@H]2O[C@H](C(=O)N[C@@H](Cc3ccccc3)C(=O)NCC3CCCCC3)[C@@H](O)[C@H]2O)c(=O)[nH]1 | -16 | nt | nt | 1 | nt | nt | nt | nt
CCCN1CCC(Oc2cccc(C(=O)NCCc3ccccc3)c2)CC1 | -11 | -25 | 14 | 4 | -2 | -30 | nt | nt
Cc1ccc(N2C(=O)c3cccc4c(C(=O)O)ccc(c34)C2=O)cc1 | 6 | 2 | 34 | 2 | -2 | -3 | nt | nt
O=S(=O)(c1ccc2c(c1)CCN2)N1CCCC1 | 0 | -6 | 9 | 3 | nt | -4 | nt | nt
c1ccc2c(c1)OC(CCCN1CCCCC1)c1ccccc1S2 (stereo unspecified) | -14 | 15 | 9 | 35 | 25* | -6 | 33* | 54*
O=C(NN(C(=O)c1ccccc1)c1ccccc1)c1ccccc1 | -24 | -10 | 16 | 2 | -14 | -2 | nt | nt
CCc1nn2c(N)c(/C=C3\C=Nc4ccccc43)c(=O)nc2s1 | 7 | -12 | 13 | 2 | 0 | -23 | nt | nt
Cc1noc(C)c1CSc1nnc(-c2ccccc2)o1 | 4 | -2 | 9 | 2 | 23* | -12 | 31* | 22*
CC1CCCN(C(=O)c2ccc3c(=O)n4nc(Nc5ccccc5)sc4nc3c2)C1 (stereo unspecified) | 9 | nt | nt | 2 | nt | nt | nt | nt
O=C(NCCc1ccncc1)Nc1ccc(Cl)cc1 | -20 | -17 | 18 | 11 | -3 | -8 | nt | nt
CN(CC(=O)Nc1ccc(F)cc1)C(=O)CN1C(=O)c2ccccc2C1=O | 10 | -1 | 1 | -1 | nt | -1 | nt | nt
CC(C)OC(=O)CN1CCN(S(=O)(=O)c2cc(Cl)ccc2Cl)CC1 | 3 | -7 | 18 | 6 | 27* | -11 | 5 | -4
SMILES | TAAR1 antag | OX1R antag-1 | OX1R antag-2 | TAAR1 agonist | GPR7 antagonist | CHO parental Ca | GPR7 antag conf | MCHR1 antag
CCOc1c(Br)cc(/C=C(\C#N)C(=O)NC2CC2)cc1OC | -37 | -24 | 17 | 2 | 24* | -6 | 47* | 41*
OCCCCNCc1ccc(OCc2ccc(Cl)cc2Cl)cc1 | 11 | 20 | 8 | 38* | 39* | 13 | 66* | 59*
Cc1ccc(N/C(N)=N/c2nc(C)cc(C)n2)cc1 | 27 | 7 | 18 | 24 | 75* | 3 | 64* | 73*
CCN1CCc2c(OCC(=O)Nc3ccc4c(c3)OCCO4)cccc2C1=O | nt | -22 | 19 | nt | -9 | -5 | nt | nt
N=c1c(C(=O)NCC2CCCO2)cc2c(=O)n3ccccc3nc2n1C1CCCCC1 (stereo unspecified) | -15 | -9 | 53 | 0 | -2 | -5 | nt | nt
CCOC(=O)c1c(N)sc2c(OCC)c(Br)ccc12 | -40 | -13 | 25 | 8 | 24* | -20 | 29* | 28*
O=[N+]([O-])c1cccc(S(=O)(=O)NCC2CC3CCC2C3)c1 (stereo unspecified) | 10 | -22 | -6 | -1 | 38* | -4 | -2 | -9
Cc1cc(C)n2nc(-c3sccc3-n3cccc3)cc2n1 | -3 | -24 | 40 | 1 | -15 | -34 | nt | nt
Cc1cccc(N(C)C(=O)COc2cc(=O)n(C)c3ccccc23)c1 | -34 | -23 | 11 | 2 | 64* | -12 | -2 | 6
Cc1ccc(-c2nnc(N3CCN(C(=O)c4cccs4)CC3)c3ccccc23)cc1 | -25 | -17 | -5 | 3 | -3 | -22 | nt | nt
Cc1ccccc1OCCC(=O)Nc1ccc(S(=O)(=O)N2CCCC2)cc1 | 16 | nt | nt | 6 | nt | nt | nt | nt
O=C(Nc1ccc(N2CCN(C(=O)c3ccccc3)CC2)cc1)c1ccc2c(c1)OCCO2 | 12 | -5 | 26 | 8 | 15 | -8 | nt | nt
O=C(C/C=N\OCc1ccc([N+](=O)[O-])cc1)Nc1ccc(Cl)cc1 | 21 | -16 | 31 | 5 | 25* | -1 | 31* | 40*
Cc1cccc(C)c1-n1nnnc1C1c2ccccc2C(=O)N1C1CC1 (stereo unspecified) | -12 | nt | nt | 7 | nt | nt | nt | nt
CCOC(=O)C1(CCOc2ccccc2)CCN(Cc2ccc(OC)c(COC)c2)CC1 | 6 | 5 | 6 | 7 | 36* | 21 | 36* | 52*
N#CC(C#N)=Cc1cc2ccccc2nc1N1CCOCC1 | -6 | 1 | 14 | 1 | -11 | -6 | nt | nt
